The text below walks through data of ChEMBL document CHEMBL1153427, “1-Sulfonyl-4-acylpiperazines as selective cannabinoid-1 receptor (CB1R) inverse agonists for the treatment of obesity” (J Med Chem, 2009).

Molecules are shown by their SMILES. A value given as a limit tells only on which side of the number the result lay.

In test [1] the target is T1, Cannabinoid receptor 1 (Homo sapiens, UniProt P21554). Kind of test: Displacement of [3H]CP-55940 from human recombinant CB1R expressed in CHO cells. It counts as cell-based. The method, boiled down: (§1)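 Radioligand competition used 0.5 nM [³H]CP55940 with recombinant human CB1R-CHO or CB2R-CHO membranes. Bound and free ligand were separated by filtration, and IC₅₀ came from nonlinear curve fitting.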
T1 sequence (P21554 whole entry): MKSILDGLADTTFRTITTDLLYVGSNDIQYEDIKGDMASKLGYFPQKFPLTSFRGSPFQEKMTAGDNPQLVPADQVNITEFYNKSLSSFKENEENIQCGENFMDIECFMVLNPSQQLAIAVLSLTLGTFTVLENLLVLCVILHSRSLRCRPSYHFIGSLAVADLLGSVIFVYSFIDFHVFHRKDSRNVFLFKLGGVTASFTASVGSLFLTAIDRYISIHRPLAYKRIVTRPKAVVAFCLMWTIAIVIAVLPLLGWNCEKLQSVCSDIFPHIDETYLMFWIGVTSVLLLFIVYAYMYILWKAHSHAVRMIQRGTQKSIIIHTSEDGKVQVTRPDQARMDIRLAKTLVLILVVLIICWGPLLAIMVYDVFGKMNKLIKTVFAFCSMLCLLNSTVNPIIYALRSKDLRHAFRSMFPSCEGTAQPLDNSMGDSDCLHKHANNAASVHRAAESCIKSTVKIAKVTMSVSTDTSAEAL

Another test addresses Cannabinoid receptor 2 (Homo sapiens, UniProt P34972). Kind of test: Displacement of [3H]CP-55940 from human recombinant CB2R expressed in CHO cells. It counts as cell-based. Summed up: as §1
On the technique in general: Displacement assays read how much labelled ligand stays bound in the presence of the test substance.

Test [2] concerns the target T1, Cannabinoid receptor 1. Kind of test: Inverse agonist activity at human recombinant CB1R expressed in CHO cells assessed as increase in forskolin-stimulated cAMP level. It counts as functional, cell-based. Summed up:
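Recombinant CB1R-CHO cells were incubated with test compound across a range of concentrations, plus forskolin and the phosphodiesterase inhibitor IBMX. Buffer was Earle's balanced salt solution with 5 mM MgCl₂, 10 mM HEPES pH 7.3 and 1 mg/mL BSA, for 30 min at room temperature, with cAMP read out.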

The term IC50 denotes the concentration needed to halve the response being measured. Usually EC50 stands for the midpoint of the concentration-response curve.

Chain of Cannabinoid receptor 2 (P34972 whole entry): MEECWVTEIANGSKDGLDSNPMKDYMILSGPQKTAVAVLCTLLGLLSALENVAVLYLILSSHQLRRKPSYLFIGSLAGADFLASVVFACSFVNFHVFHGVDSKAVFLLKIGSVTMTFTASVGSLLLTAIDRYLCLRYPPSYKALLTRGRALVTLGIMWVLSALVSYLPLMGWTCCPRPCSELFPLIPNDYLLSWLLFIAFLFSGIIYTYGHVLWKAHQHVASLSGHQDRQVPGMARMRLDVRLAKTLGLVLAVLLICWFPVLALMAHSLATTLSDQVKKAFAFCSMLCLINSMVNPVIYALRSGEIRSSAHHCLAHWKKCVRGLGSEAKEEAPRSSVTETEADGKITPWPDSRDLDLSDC

Consider `O=C([C@@H]1C[C@H]1c1ccc(C(F)(F)F)cc1)N1CCN(S(=O)(=O)c2cc(-c3n[nH]c(=O)o3)cc(C(F)(F)F)c2)CC1`, for which the IC50 is 100 nM at Cannabinoid receptor 1 [1] and more than 10000 nM on Cannabinoid receptor 2.

For `O=C([C@@H]1C[C@H]1c1ccc(C(F)(F)F)cc1)N1CCN(S(=O)(=O)c2cc(-n3cncn3)cc(C(F)(F)F)c2)CC1`, the results for the IC50 on Cannabinoid receptor 1 [1] and on Cannabinoid receptor 2 were 7 nM and more than 10000 nM, respectively.

Take `CC1CN(S(=O)(=O)c2cccc3ccccc23)CCN1C(=O)C1CCCCC1` (stereo unspecified): on Cannabinoid receptor 1 [1], the IC50 was found to be 310 nM. Moreover, the EC50 at Cannabinoid receptor 1 [2] came out at 7 nM.

`O=C(C1CCCCC1)N1CCN(S(=O)(=O)c2cccc3ccccc23)CC1c1ccccc1` (stereo unspecified): the IC50 on Cannabinoid receptor 1 [1] was 9000 nM. On Cannabinoid receptor 1 [2], the EC50 turned out to be 600 nM.

Take `O=C(Cc1cccc(C(F)(F)F)c1)N1CCN(S(=O)(=O)c2cc(Cl)cc(Cl)c2)CC1`: at Cannabinoid receptor 1 [1], the IC50 is 150 nM. In addition, the EC50 on Cannabinoid receptor 1 [2] was found to be 4.6 nM.

Turning to `CC1CN(C(=O)C2CCCCC2)CCN1S(=O)(=O)c1cccc2ccccc12` (stereo unspecified), the IC50 on Cannabinoid receptor 1 [1] amounted to 4700 nM. Besides, the EC50 on Cannabinoid receptor 1 [2] was found to be 180 nM.

On to `O=C([C@@H]1C[C@H]1c1ccc(C(F)(F)F)cc1)N1CCN(S(=O)(=O)c2cc(-c3ncon3)cc(C(F)(F)F)c2)CC1`, for which the results for the half-inhibitory concentration (IC50) at Cannabinoid receptor 1 [1] and on Cannabinoid receptor 2 were 0.3 nM and more than 10000 nM, respectively.

Consider `O=C([C@@H]1C[C@H]1c1ccc(C(F)(F)F)cc1)N1CCN(S(=O)(=O)c2cc(O)cc(C(F)(F)F)c2)CC1`, for which the IC50 on Cannabinoid receptor 1 [1] came to 6 nM.

As to `O=C(CCc1ccc(C(F)(F)F)cc1)N1CCN(S(=O)(=O)c2cc(Cl)cc(Cl)c2)CC1`, the IC50 on Cannabinoid receptor 1 [1] worked out at 26 nM. The EC50 at Cannabinoid receptor 1 [2] came out at 0.5 nM.

With `O=C(Cc1ccc(C(F)(F)F)cc1)N1CCN(S(=O)(=O)c2cc(C(F)(F)F)cc(C(F)(F)F)c2)C1`, the IC50 at Cannabinoid receptor 1 [1] was more than 10000 nM. For the same compound, the EC50 at Cannabinoid receptor 1 [2] was more than 10000 nM.

Take `O=C(C1CC1)N1CCN(S(=O)(=O)c2cc(Cl)ccc2Cl)CC1`: the IC50 on Cannabinoid receptor 1 [1] turned out to be 6400 nM. Further, on Cannabinoid receptor 1 [2], the EC50 turned out to be 90 nM.

As for `O=C(c1ccccc1)N1CCN(S(=O)(=O)c2cc(C(F)(F)F)cc(C(F)(F)F)c2)CC1`, the IC50 at Cannabinoid receptor 1 [1] was more than 10000 nM. At Cannabinoid receptor 1 [2], the EC50 was more than 10000 nM.

Consider `CCOC(=O)Oc1cc(C(F)(F)F)cc(S(=O)(=O)N2CCN(C(=O)[C@@H]3C[C@H]3c3ccc(C(F)(F)F)cc3)CC2)c1`, for which the half-maximal inhibitory concentration (IC50) on Cannabinoid receptor 1 [1] amounted to 8 nM.

`O=C(Cc1ccccn1)N1CCN(S(=O)(=O)c2cc(Cl)cc(Cl)c2)CC1`: at Cannabinoid receptor 1 [1], the IC50 is 3000 nM. In addition, the EC50 at Cannabinoid receptor 1 [2] was found to be 40 nM.

Regarding `O=C(C1CCCCC1)N1CCN(S(=O)(=O)c2cccc(C(F)(F)F)c2)CC1`, the IC50 on Cannabinoid receptor 1 [1] was 4200 nM. In addition, at Cannabinoid receptor 1 [2], the EC50 is more than 10000 nM.

As for `O=C([C@@H]1C[C@H]1c1ccc(C(F)(F)F)cc1)N1CCN(S(=O)(=O)c2cc(-c3n[nH]c(=O)[nH]3)cc(C(F)(F)F)c2)CC1`, the IC50 at Cannabinoid receptor 1 [1] is 400 nM; on Cannabinoid receptor 2 it was more than 10000 nM.

As to `O=C([C@@H]1C[C@H]1c1ccc(C(F)(F)F)cc1)N1CCN(S(=O)(=O)c2cc(-n3cccn3)cc(C(F)(F)F)c2)CC1`, the IC50 is 0.7 nM on Cannabinoid receptor 1 [1] and more than 10000 nM at Cannabinoid receptor 2.

Turning to `O=C(C1CCCCC1)N1C2CC1CN(S(=O)(=O)c1cccc3ccccc13)C2`, on Cannabinoid receptor 1 [1], the IC50 is more than 10000 nM. Further, the EC50 on Cannabinoid receptor 1 [2] turned out to be 900 nM.

Consider `O=C(C1CC1)N1CCN(S(=O)(=O)c2cc(Cl)c(Cl)cc2Cl)CC1`, for which the IC50 on Cannabinoid receptor 1 [1] amounted to 9700 nM. In addition, the EC50 at Cannabinoid receptor 1 [2] worked out at 1500 nM.

Consider `CC1(C)CN(S(=O)(=O)c2cccc3ccccc23)CCN1C(=O)C1CCCCC1`, for which, at Cannabinoid receptor 1 [1], the IC50 worked out at 700 nM. The EC50 at Cannabinoid receptor 1 [2] was found to be 0.6 nM.

Consider `O=C([C@@H]1C[C@H]1c1ccc(C(F)(F)F)cc1)N1CCN(S(=O)(=O)c2cc(-n3ccnn3)cc(C(F)(F)F)c2)CC1`, for which the IC50 was 50 nM on Cannabinoid receptor 1 [1] and more than 10000 nM at Cannabinoid receptor 2.

On to `O=C([C@@H]1C[C@H]1c1ccc(C(F)(F)F)cc1)N1CCN(S(=O)(=O)c2cc(-c3c[nH]nn3)cc(C(F)(F)F)c2)CC1`, for which the values for the IC50 at Cannabinoid receptor 1 [1] and at Cannabinoid receptor 2 were 3 nM and more than 10000 nM, respectively.

For the compound `N#Cc1ccc(CC(=O)N2CCN(S(=O)(=O)c3cc(Cl)cc(Cl)c3)CC2)cc1`, on Cannabinoid receptor 1 [2], the EC50 was 0.5 nM.

`O=C([C@@H]1C[C@H]1c1ccc(C(F)(F)F)cc1)N1CCN(S(=O)(=O)c2cc(-n3nccn3)cc(C(F)(F)F)c2)CC1`: the IC50 at Cannabinoid receptor 1 [1] was 0.6 nM; at Cannabinoid receptor 2, more than 10000 nM.

For the compound `O=C(C1CC1)N1CCN(S(=O)(=O)c2c(Cl)cc(Cl)cc2Cl)CC1`, the IC50 at Cannabinoid receptor 1 [1] stood at 9700 nM. The EC50 at Cannabinoid receptor 1 [2] came out at 1500 nM.

`O=C(Cc1ccccc1)N1CCN(S(=O)(=O)c2cc(Cl)cc(Cl)c2)CC1`: the IC50 on Cannabinoid receptor 1 [1] came to 800 nM. In addition, the EC50 on Cannabinoid receptor 1 [2] worked out at 2 nM.

Consider `CC(C(=O)N1CCN(S(=O)(=O)c2cc(Cl)cc(Cl)c2)CC1)c1ccc(C(F)(F)F)cc1` (stereo in doubt; 20a), for which, on Cannabinoid receptor 1 [1], the IC50 turned out to be 20 nM. For the same compound, the EC50 on Cannabinoid receptor 1 [2] was 1.5 nM.

Turning to `C[C@@H]1CN(S(=O)(=O)c2cccc3ccccc23)C[C@H](C)N1C(=O)C1CCCCC1`, the IC50 at Cannabinoid receptor 1 [1] came to 2800 nM. For the same compound, the EC50 on Cannabinoid receptor 1 [2] worked out at 8 nM.

With `O=C(C1CC1)N1CCN(S(=O)(=O)c2ccc(Cl)cc2)CC1`, the IC50 on Cannabinoid receptor 1 [1] came to 3500 nM. Besides, the EC50 on Cannabinoid receptor 1 [2] is more than 10000 nM.

In the case of `O=C(Cc1ccccc1C(F)(F)F)N1CCN(S(=O)(=O)c2cc(Cl)cc(Cl)c2)CC1`, on Cannabinoid receptor 1 [1], the IC50 was 470 nM. For the same compound, the EC50 on Cannabinoid receptor 1 [2] turned out to be 2.2 nM.

`CC(C)(C(=O)N1CCN(S(=O)(=O)c2cc(Cl)cc(Cl)c2)CC1)c1ccccc1`: the IC50 at Cannabinoid receptor 1 [1] was found to be 230 nM. Also, the EC50 at Cannabinoid receptor 1 [2] was 2.8 nM.

As to `O=C(Cc1ccc(C(F)(F)F)cc1)NC1CN(S(=O)(=O)c2cc(C(F)(F)F)cc(C(F)(F)F)c2)C1`, at Cannabinoid receptor 1 [1], the IC50 was more than 10000 nM. Further, the EC50 at Cannabinoid receptor 1 [2] is more than 10000 nM.

Turning to `CC(C(=O)N1CCN(S(=O)(=O)c2cc(Cl)cc(Cl)c2)CC1)c1ccccc1` (racemic), the IC50 on Cannabinoid receptor 1 [1] came to 220 nM. The EC50 on Cannabinoid receptor 1 [2] came to 0.3 nM.

Consider `COc1cc(C(F)(F)F)cc(S(=O)(=O)N2CCN(C(=O)[C@@H]3C[C@H]3c3ccc(C(F)(F)F)cc3)CC2)c1`, for which the IC50 on Cannabinoid receptor 1 [1] was 0.5 nM.

Consider `CC(C)(C)C(=O)Oc1cc(C(F)(F)F)cc(S(=O)(=O)N2CCN(C(=O)[C@@H]3C[C@H]3c3ccc(C(F)(F)F)cc3)CC2)c1`, for which the IC50 on Cannabinoid receptor 1 [1] amounted to 8 nM.

As to `O=C(Cc1ccc(C(F)(F)F)cc1)N1CC(NS(=O)(=O)c2cc(C(F)(F)F)cc(C(F)(F)F)c2)C1`, the IC50 on Cannabinoid receptor 1 [1] was more than 10000 nM. For the same compound, on Cannabinoid receptor 1 [2], the EC50 was more than 10000 nM.

For the compound `CN(C)C(=O)Oc1cc(C(F)(F)F)cc(S(=O)(=O)N2CCN(C(=O)[C@@H]3C[C@H]3c3ccc(C(F)(F)F)cc3)CC2)c1`, at Cannabinoid receptor 1 [1], the IC50 worked out at 2 nM.

Consider `O=C(C1CC1)N1CCN(S(=O)(=O)c2c(Cl)cccc2Cl)CC1`, for which the IC50 on Cannabinoid receptor 1 [1] came to 9700 nM. For the same compound, the EC50 on Cannabinoid receptor 1 [2] is 1500 nM.

With `O=C(C1CCCCC1)N1CCN(S(=O)(=O)c2cccc3ccccc23)CC1C(F)(F)F` (stereo unspecified), on Cannabinoid receptor 1 [1], the IC50 was 290 nM. Further, at Cannabinoid receptor 1 [2], the EC50 is 2.5 nM.

Take `O=C(Cc1ccc(C(F)(F)F)cc1)N1CCN(S(=O)(=O)c2cc(Cl)cc(Cl)c2)CC1`: the IC50 at Cannabinoid receptor 1 [1] amounted to 16 nM. Moreover, on Cannabinoid receptor 1 [2], the EC50 turned out to be 0.5 nM.

For the compound `O=C(C1CC1)N1CCN(S(=O)(=O)c2cc(Cl)cc(Cl)c2)CC1`, on Cannabinoid receptor 1 [1], the IC50 amounted to 780 nM. Moreover, the concentration for a half-maximal effect (EC50) on Cannabinoid receptor 1 [2] was found to be 5 nM.

With `CC(C)Oc1cc(C(F)(F)F)cc(S(=O)(=O)N2CCN(C(=O)[C@@H]3C[C@H]3c3ccc(C(F)(F)F)cc3)CC2)c1`, the IC50 on Cannabinoid receptor 1 [1] worked out at 0.3 nM.

Turning to `CC(C(=O)N1CCN(S(=O)(=O)c2cc(Cl)cc(Cl)c2)CC1)c1ccc(C(F)(F)F)cc1` (stereo in doubt; 20b), the IC50 at Cannabinoid receptor 1 [1] is 400 nM. The EC50 at Cannabinoid receptor 1 [2] is 11 nM.

Regarding `O=C(C1CCCCC1)N1C2CCC1CN(S(=O)(=O)c1cccc3ccccc13)C2`, at Cannabinoid receptor 1 [1], the IC50 amounted to 3100 nM. Further, at Cannabinoid receptor 1 [2], the EC50 worked out at 300 nM.
